The nature of assay [1]: Antileukemic activity against Murine P388 lymphocytic leukemia, body weight difference of the test animals compared to control group B animals at a dose of 100 mg/kg. Also on record: unit not given here. Type of assay: functional, Mus musculus. Summed up:
(§1)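 CD2F1 mice implanted intraperitoneally with ascitic fluid carrying ca. 1×10^6 P388 cells, under the NCI protocol. Dosing was intraperitoneal, starting 24 h after inoculation, then every 24 h for five doses in total. The body weight difference of treated mice is taken against untreated controls. Toxicity day survivors are the mice alive at day five out of those tested.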

A short description of assay [2]: Antileukemic activity against Murine P388 lymphocytic leukemia, body weight difference of the test animals compared to control group B animals at a dose of 12.5 mg/kg. In kind it is functional, Mus musculus. On the set-up: unit not given here. A digest of the protocol: as §1
The nature of assay [3]: Antileukemic activity against Murine P388 lymphocytic leukemia, body weight difference of the test animals compared to control group B animals at a dose of 25 mg/kg. In kind it is functional, Mus musculus. On the set-up: unit not given here. A digest of the protocol:
as §1

Assay [4] can be described thus: Antileukemic activity against Murine P388 lymphocytic leukemia, body weight difference of the test animals compared to control group B animals at a dose of 50 mg/kg. In kind it is functional, Mus musculus. Also on record: unit not given here. Summed up:
as §1

Assay [5] in a line: Toxicity day survivors expressed as number of animals that survived to day five/ number of test animals under control group B at a dose of 100 mg/kg; 1 survived out of 6. Type of assay: functional, Mus musculus.
Assay [6] can be described thus: Toxicity day survivors expressed as number of animals that survived to day five/ number of test animals under control group B at a dose of 12.5 mg/kg; […] out of 6. In kind it is functional, Mus musculus.
The nature of assay [7]: Toxicity day survivors expressed as number of animals that survived to day five/ number of test animals under control group B at a dose of 25 mg/kg; 5 survived out of 6. In kind it is functional, Mus musculus.
The nature of assay [8]: Toxicity day survivors expressed as number of animals that survived to day five/ number of test animals under control group B at a dose of 50 mg/kg; 5 survived out of 6. Type of assay: functional, Mus musculus.
A short description of assay [9]: Percent increase in life span of test animals compared to untreated tumor-bearing control group B animals at a dose of 12.5 mg/kg. Type of assay: functional. As to conditions: Mus musculus.
Assay [10] in a line: Percent increase in life span of test animals compared to untreated tumor-bearing control group B animals at a dose of 25 mg/kg. Type of assay: functional. As to conditions: Mus musculus.
Assay [11] can be described thus: Percent increase in life span of test animals compared to untreated tumor-bearing control group B animals at a dose of 50 mg/kg. Type of assay: functional. As to conditions: Mus musculus.
The subject of assay [12] is P388. Description: Log cell population relative to cell population at the beginning of treatment compared to control group B at a dose of 12.5 mg/kg. Type of assay: functional, Mus musculus.
The test system of assay [13] is P388. Description: Log cell population relative to cell population at the beginning of treatment compared to control group B at a dose of 25 mg/kg. Type of assay: functional, Mus musculus.
Assay [14] relates to P388. Description: Log cell population relative to cell population at the beginning of treatment compared to control group Bat a dose of 50 mg/kg. Type of assay: functional, Mus musculus.
Assay [15] is described as follows: Antileukemic activity against Murine P388 lymphocytic leukemia, body weight difference of the test animals compared to control group C animals at a dose of 100 mg/kg. Type of assay: functional, Mus musculus. On the set-up: unit not given here. A digest of the protocol: as §1
Assay [16] is described as follows: Antileukemic activity against Murine P388 lymphocytic leukemia, body weight difference of the test animals compared to control group C animals at a dose of 200 mg/kg. In kind it is functional, Mus musculus. Summed up: as §1
Assay [17] can be described thus: Antileukemic activity against Murine P388 lymphocytic leukemia, body weight difference of the test animals compared to control group C animals at a dose of 25 mg/kg. Type of assay: functional, Mus musculus. Summed up: as §1
Assay [18] is described as follows: Antileukemic activity against Murine P388 lymphocytic leukemia, body weight difference of the test animals compared to control group C animals at a dose of 50 mg/kg. In kind it is functional, Mus musculus. On the set-up: unit not given here. Summed up:
as §1

Assay [19] can be described thus: Percent increase in life span of test animals compared to untreated tumor-bearing control group C animals at a dose of 25 mg/kg. Type of assay: functional. As to conditions: Mus musculus.
The nature of assay [20]: Percent increase in life span of test animals compared to untreated tumor-bearing control group C animals at a dose of 50 mg/kg. In kind it is functional. As to conditions: Mus musculus.
A short description of assay [21]: Toxicity day survivors expressed as number of animals that survived to day five/ number of test animals under control group C at a dose of 100 mg/kg; 6 survived out of 6. Type of assay: functional, Mus musculus.
Assay [22] can be described thus: Toxicity day survivors expressed as number of animals that survived to day five/ number of test animals under control group C at a dose of 200 mg/kg; 6 survived out of 6. In kind it is functional, Mus musculus.
Assay [23] can be described thus: Toxicity day survivors expressed as number of animals that survived to day five/ number of test animals under control group C at a dose of 25 mg/kg; 6 survived out of 6. In kind it is functional, Mus musculus.
Assay [24] can be described thus: Toxicity day survivors expressed as number of animals that survived to day five/ number of test animals under control group C at a dose of 50 mg/kg; 6 survived out of 6. In kind it is functional, Mus musculus.
Assay [25] concerns P388. The assay can be described thus: Log cell population relative to cell population at the beginning of treatment compared to control group C at a dose of 25 mg/kg. Type of assay: functional, Mus musculus.
In assay [26] the test system is P388. The assay can be described thus: Log cell population relative to cell population at the beginning of treatment compared to control group C at a dose of 50 mg/kg. Type of assay: functional, Mus musculus.
The nature of assay [27]: Antileukemic activity against Murine P388 lymphocytic leukemia, body weight difference of the test animals compared to control group A animals at a dose of 25 mg/kg. Also on record: unit not given here. In kind it is functional, Mus musculus. A digest of the protocol:
as §1

Assay [28] in a line: Antileukemic activity against Murine P388 lymphocytic leukemia, body weight difference of the test animals compared to control group A animals at a dose of 50 mg/kg. On the set-up: unit not given here. Type of assay: functional, Mus musculus. A digest of the protocol: as §1
Assay [29] can be described thus: Antileukemic activity against Murine P388 lymphocytic leukemia, body weight difference of the test animals compared to control group A animals at a dose of 100 mg/kg. In kind it is functional, Mus musculus. On the set-up: unit not given here. A digest of the protocol: as §1
The nature of assay [30]: Antileukemic activity against Murine P388 lymphocytic leukemia, body weight difference of the test animals compared to control group A animals at a dose of 200 mg/kg. In kind it is functional, Mus musculus. A digest of the protocol:
as §1

Assay [31] is described as follows: Toxicity day survivors expressed as number of animals that survived to day five/ number of test animals under control group A at a dose of 400 mg/kg; 3 survived out of 6. In kind it is functional, Mus musculus.
A short description of assay [32]: Toxicity day survivors expressed as number of animals that survived to day five/ number of test animals under control group A at a dose of 50 mg/kg; 6 survived out of 6. In kind it is functional, Mus musculus.
A short description of assay [33]: Toxicity day survivors expressed as number of animals that survived to day five/ number of test animals under control group A at a dose of 100 mg/kg; 6 survived out of 6. Type of assay: functional, Mus musculus.
Assay [34] is described as follows: Toxicity day survivors expressed as number of animals that survived to day five/ number of test animals under control group A at a dose of 200 mg/kg; 6 survived out of 6. In kind it is functional, Mus musculus.
Assay [35] is described as follows: Toxicity day survivors expressed as number of animals that survived to day five/ number of test animals under control group A at a dose of 25 mg/kg; 6 survived out of 6. In kind it is functional, Mus musculus.
The nature of assay [36]: Percent increase in life span of test animals compared to untreated tumor-bearing control group A animals at a dose of 200 mg/kg. Type of assay: functional. As to conditions: Mus musculus.
Assay [37] is described as follows: Antileukemic activity against Murine P388 lymphocytic leukemia, body weight difference of the test animals compared to control group A animals at a dose of 400 mg/kg. Type of assay: functional, Mus musculus. A digest of the protocol:
as §1

Turning to `CC(C)NC(=O)OCc1cn2c(c1COC(=O)NC(C)C)CCC2`, the BWD in [1] is given as -3.6; in assay [2], -0.9; in assay [3] it was -4.5; in assay [4], -4.4. The TDS in assay [5] came to 1; in assay [6], 5; in assay [7], 5; in assay [8], 5. The ILS at 12.5 mg/kg in [9] worked out at 20%. For the same compound, the ILS at 25 mg/kg in [10] is 28%. Besides, the ILS at 50 mg/kg in assay [11] came to 26%. Moreover, the KE is on record as -1.23 with P388 [12], -0.46 in the assay with P388 [13] and -0.69 in the assay with P388 [14].

As to `CNC(=O)OCc1c(COC(=O)NC)c2n(c1C)CSC2`, the BWD is on record as -2.2 in assay [15], -1.9 in [16], -1 in assay [17] and -1.7 in assay [18]. The ILS at 25 mg/kg in [19] was 26%. In addition, the ILS at 50 mg/kg in [20] was determined as 32%. Further, the TDS in assay [21], in assay [22], in [23] and in assay [24] was 6 each time. In addition, the KE in the assay with P388 [25] was -0.03; in the assay on P388 [26], 0.

As to `CC(C)NC(=O)OCc1c(COC(=O)NC(C)C)c(-c2ccc(Cl)c(Cl)c2)n2c1C[S+]([O-])C2` (configuration not stated), the BWD is listed as -0.9 in assay [27]; -1.9 in assay [28]; -2.9 in assay [29]; -3.1 in [30]; -3.4 in [37]. The TDS is given as 3 in assay [31]; 6 in assay [32]; 6 in assay [33]; 6 in assay [34]; 6 in assay [35]. Further, in assay [36], the ILS at 200 mg/kg is -11%.

The record behind these values is ChEMBL document CHEMBL1123648, “Synthesis, chemical reactivity, and antileukemic activity of 5-substituted 6,7-bis(hydroxymethyl)pyrrolo[1,2-c]thiazole biscarbamates and the corresponding sulfoxides and sulfones” (1987).
